≈ marks a conversion by molar mass, not a printed value.
What was measured:
P388 = test: Cytotoxicity against mouse P388 cells after 48 hrs by sulforhodamine B assay; format: functional; details: P388, 48 h, read-out: ED50 (the source's name)
Procedure, shortened: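 Murine P-388 was kept in Fisher's medium with 10% heat-inactivated FBS. Cells were exposed in triplicate to 4 concentrations (0.16–20 µg/ml), final DMSO 0.5%, for 48 h at 37° in 5% CO2. They were fixed with cold 20% TCA, stained with 0.4% sulforhodamine B, and read at 515 nm. ED50 was taken relative to DMSO controls.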

ZR-75-1 = test: Cytotoxicity against human ZR-75-1 cells after 72 hrs by sulforhodamine B assay; format: functional; details: ZR-75-1, 72 h, read-out: ED50 (the source's name)
Procedure, shortened: (§1)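 Cells went in triplicate into 4 concentrations (0.16–20 µg/ml) from DMSO stock, final DMSO 0.5% v/v, for 72 h at 37° in 5% CO2. Cells were fixed with cold 50% TCA and stained with 0.4% sulforhodamine B in 1% HOAc. Bound dye was dissolved in 10 mM Tris base and read at 515 nm. ED50 came from the averaged data as percent of DMSO controls. LNCaP and ZR-75-1 were kept in phenol red-free RPMI with hormone-free FBS plus 0.1 nM testosterone or estradiol, respectively.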

[1] = Cytotoxicity against human U373 cells after 96 hrs by sulforhodamine B assay; format: functional, U-373MG ATCC; details: U373 MG, read-out: ED50 (the source's name)
Procedure, shortened: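 U373 cells were treated in triplicate at 4 concentrations (0.16–20 µg/ml), final DMSO 0.5%, for 96 h at 37° in 5% CO2. Cells were fixed with cold 50% TCA, stained with 0.4% sulforhodamine B in 1% HOAc, and the dye was solubilized in 10 mM Tris. OD was read at 515 nm and ED50 was taken from percent of DMSO control.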

Lu1 = test: Cytotoxicity against human Lu1 cells after 72 hrs by sulforhodamine B assay; format: functional; details: Lu1, 72 h, read-out: ED50 (the source's name); procedure, shortened: as §1
KB = test: Cytotoxicity against human KB cells after 72 hrs by sulforhodamine B assay; format: functional; details: read-out: ED50 (the source's name); procedure, shortened: as §1
LNCaP = test: Cytotoxicity against human LNCAP cells after 72 hrs by sulforhodamine B assay; format: functional; details: read-out: ED50 (the source's name); procedure, shortened: as §1
Col2 = test: Cytotoxicity against human Col2 cells after 72 hrs by sulforhodamine B assay; details: Col2, 72 h, read-out: ED50 (the source's name)
HT-1080 = test: Cytotoxicity against human HT1080 cells after 48 hrs by sulforhodamine B assay; format: functional; details: HT-1080, 48 h, read-out: ED50 (the source's name)
Procedure, shortened: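 HT-1080 was kept in MEME with 1% NAA and 10% heat-inactivated FBS. Cells were treated in triplicate at 4 concentrations (0.16–20 µg/ml), final DMSO 0.5%, for 48 h at 37° in 5% CO2. They were fixed with cold 50% TCA and stained with sulforhodamine B; OD was read at 515 nm. ED50 was taken against DMSO-only controls.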

[2] = Cytotoxicity against human KBV1 cells after 72 hrs by sulforhodamine B assay in absence of vinblastine; format: functional; details: KB-V1, 72 h, read-out: ED50 (the source's name)
A-431 = test: Cytotoxicity against human A431 cells after 72 hrs by sulforhodamine B assay; format: functional; details: A-431, 72 h, read-out: ED50 (the source's name); procedure, shortened: as §1
MEL-2 (Homo sapiens) = test: Cytotoxicity against human MEL-2 cells after 72 hrs by sulforhodamine B assay; details: MEL-2, 72 h, read-out: ED50 (the source's name)
[3] = Cytotoxicity against human BC1 cells after 72 hrs by sulforhodamine B assay; format: functional; details: BC1, 72 h, read-out: ED50 (the source's name); procedure, shortened: as §1
[4] = Cytotoxicity against human KBV1 cells after 72 hrs by sulforhodamine B assay in presence of vinblastine; format: functional; details: KB-V1, 72 h, read-out: ED50 (the source's name)

SMILES	EC50 (P388) [µg/mL]	EC50 (ZR-75-1) [µg/mL]	EC50 [1] [µg/mL]	EC50 (Lu1) [µg/mL]	EC50 (KB) [µg/mL]	EC50 (LNCaP) [µg/mL]	EC50 (Col2) [µg/mL]	EC50 (HT-1080) [µg/mL]	EC50 [2] [µg/mL]	EC50 (A-431) [µg/mL]	EC50 (MEL-2 (Homo sapiens)) [µg/mL]	EC50 [3] [µg/mL]	EC50 [4] [µg/mL]
CC1=C(O)C(=O)C=C2C1=CC=C1[C@@]2(C)CC[C@@]2(C)[C@@H]3C[C@@](C)(O)C(=O)C[C@]3(C)CC[C@]12C	2 (≈ 4.58 µM)	1 (≈ 2.29 µM)	0.8 (≈ 1.83 µM)	2.2 (≈ 5.04 µM)	1.7 (≈ 3.89 µM)	1 (≈ 2.29 µM)	5.8 (≈ 13.3 µM)	2.1 (≈ 4.81 µM)	3 (≈ 6.87 µM)	1.1 (≈ 2.52 µM)	1.5 (≈ 3.44 µM)	0.9 (≈ 2.06 µM)	3.3
COC(=O)[C@]1(C)CC[C@]2(C)CC[C@]3(C)[C@H]4CC[C@]5(COC(C)=O)[C@@H](C)C(=O)CC[C@H]5[C@]4(C)CC[C@@]3(C)[C@@H]2C1	> 5	6.2 (≈ 11.7 µM)	> 20	11.9 (≈ 22.5 µM)	10.1 (≈ 19.1 µM)	11.8 (≈ 22.3 µM)	> 20	10 (≈ 18.9 µM)	9.8 (≈ 18.5 µM)	5.2 (≈ 9.83 µM)	> 20	> 20	12
CC1=C(O)C(=O)C=C2C1=CC=C1[C@@]2(C)CC[C@@]2(C)[C@@H]3C[C@](C)(C(=O)O)CC[C@]3(C)CC[C@]12C [CELASTROL]	3.5 (≈ 7.77 µM)	0.4 (≈ 0.888 µM)	0.4 (≈ 0.888 µM)	1.3 (≈ 2.88 µM)	1.2 (≈ 2.66 µM)	0.3 (≈ 0.666 µM)	2.3 (≈ 5.1 µM)	0.5 (≈ 1.11 µM)	2.4 (≈ 5.33 µM)	0.6 (≈ 1.33 µM)	0.6 (≈ 1.33 µM)	0.3 (≈ 0.666 µM)	1.7
COC(=O)[C@]1(C)CC[C@]2(C)CC[C@]3(C)[C@H]4CC[C@@]56CO[C@@](O)(CC[C@H]5[C@]4(C)CC[C@@]3(C)[C@@H]2C1)[C@@H]6C [SALASPERMIC ACID METHYL ESTER]	> 5	> 20	> 20	> 20	> 20	> 20	> 20	> 20	> 20	> 20	> 20	> 20	> 20
C[C@@H]1[C@@]23CC[C@H]4[C@@](C)(CC[C@@]5(C)[C@@H]6C[C@](C)(C(=O)O)CC[C@]6(C)CC[C@]45C)[C@@H]2CC[C@@]1(O)OC3 [SALASPERMIC ACID]	> 5	> 20	> 20	> 20	> 20	> 20	> 20	> 20	> 20	> 20	> 20	> 20	> 20
CC1=C(O)C(=O)C=C2C1=CC=C1[C@@]2(C)CC[C@@]2(C)[C@@H]3C[C@@H](C)C(=O)C[C@]3(C)CC[C@]12C [TINGENONE]	0.1 (≈ 0.238 µM)	0.2 (≈ 0.476 µM)	0.6 (≈ 1.43 µM)	0.6 (≈ 1.43 µM)	0.9 (≈ 2.14 µM)	0.7 (≈ 1.66 µM)	0.2 (≈ 0.476 µM)	0.7 (≈ 1.66 µM)	0.4 (≈ 0.951 µM)	0.4 (≈ 0.951 µM)	0.2 (≈ 0.476 µM)	0.3 (≈ 0.713 µM)	0.5
